Assay results taken from ChEMBL document CHEMBL1138585, “Synthesis and evaluation of arylalkoxy- and biarylalkoxy-phenylamide and phenylimidazoles as potent and selective sphingosine-1-phosphate receptor subtype-1 agonists” (Bioorg Med Chem Lett, 2009).
Calls of active or inactive are those of the source. The rule behind the calls is not given here.

Tests used:
Mus musculus = assay: Immunomodulatory activity in C57BL/6 mouse assessed as lymphopenia at 10 mg/kg, po after 6 hrs by complete blood count analysis; assay type: functional
Procedure, shortened: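 The amino-alcohol (unphosphorylated) form was given orally to mice, in single doses from 0.3 to 10 mg/kg, with the main screen at 10 mg/kg. Circulating lymphocytes were counted 6 h post-dose. Lymphopenia was expressed as the percent decrease in circulating lymphocytes relative to a time-matched vehicle control group.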

Homo sapiens = species: Homo sapiens; assay: Ratio of IC50 for human S1P3 receptor to IC50 for human S1P1 receptor
[1] = target: Sphingosine 1-phosphate receptor 1 (Homo sapiens, UniProt P21453); assay: Displacement of [33P]sphingosine-1-phosphate from human S1P1 receptor
[2] = target: Sphingosine 1-phosphate receptor 3 (Homo sapiens, UniProt Q99500); assay: Displacement of [33P]sphingosine-1-phosphate from human S1P3 receptor
Sequence of Sphingosine 1-phosphate receptor 3 (Q99500 whole entry): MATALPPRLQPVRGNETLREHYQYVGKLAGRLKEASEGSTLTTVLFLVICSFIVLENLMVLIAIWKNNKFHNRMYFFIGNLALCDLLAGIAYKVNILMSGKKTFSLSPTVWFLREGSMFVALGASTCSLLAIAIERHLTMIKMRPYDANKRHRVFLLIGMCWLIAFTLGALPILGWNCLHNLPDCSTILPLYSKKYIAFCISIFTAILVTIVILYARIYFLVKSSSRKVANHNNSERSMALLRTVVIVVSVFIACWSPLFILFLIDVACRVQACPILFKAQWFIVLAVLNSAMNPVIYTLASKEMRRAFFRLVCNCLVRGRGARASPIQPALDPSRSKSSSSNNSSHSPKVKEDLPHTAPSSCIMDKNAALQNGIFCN

Sequence of Sphingosine 1-phosphate receptor 1 (P21453 whole entry): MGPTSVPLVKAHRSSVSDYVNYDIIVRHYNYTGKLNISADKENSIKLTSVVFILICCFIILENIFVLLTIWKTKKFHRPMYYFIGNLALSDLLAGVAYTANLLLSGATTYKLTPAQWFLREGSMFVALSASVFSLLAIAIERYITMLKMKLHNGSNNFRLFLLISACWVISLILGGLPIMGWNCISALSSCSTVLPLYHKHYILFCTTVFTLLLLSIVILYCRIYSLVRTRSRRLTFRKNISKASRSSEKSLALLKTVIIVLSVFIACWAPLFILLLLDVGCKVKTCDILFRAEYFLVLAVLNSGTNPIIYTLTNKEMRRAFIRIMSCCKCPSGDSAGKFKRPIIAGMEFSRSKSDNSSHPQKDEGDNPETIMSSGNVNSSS

| Structure (SMILES) | Activity (Mus musculus) | other results |
| --- | --- | --- |
| C[C@](N)(CO)C(=O)Nc1ccc(OCCc2cccc3ccccc23)cc1 | inactive |  |
| C[C@](N)(CO)C(=O)Nc1ccc(OCCc2ccc(-c3cccs3)cc2)cc1 | 78% |  |
| COc1ccc(CCCCOc2ccc(NC(=O)[C@@](C)(N)COP(=O)(O)O)cc2)cc1 |  | Ratio IC50 (Homo sapiens): 21; IC50 [1]: 4.75 nM; IC50 [2]: 100 nM |
| CCc1ccc(-c2ccc(CCOc3ccc(NC(=O)[C@@](C)(N)CO)cc3)cc2)cc1 | inactive |  |
| CCc1ccc(-c2ccc(NC(=O)[C@@](C)(N)CO)cc2)cc1 | 29% |  |
| C[C@](N)(CO)C(=O)Nc1ccc(OCCc2ccc(-c3ccccc3C#N)cc2)cc1 | 78% |  |
| C[C@](N)(COP(=O)(O)O)C(=O)Nc1ccc(OCCc2ccc(-c3ccccc3C#N)cc2)cc1 |  | Ratio IC50 (Homo sapiens): 87; IC50 [1]: 12 nM; IC50 [2]: 1040 nM |
| C[C@](N)(CO)C(=O)Nc1ccc(-c2ccc3c(c2)OCO3)cc1 | 40% |  |
| C[C@](N)(CO)C(=O)Nc1ccc(Oc2ccc(-c3ccccc3)cc2)cc1 | 81% |  |
| CCCCc1ccc(-c2ccc(NC(=O)[C@@](C)(N)CO)cc2)cc1 | inactive |  |
| Cc1ccccc1-c1ccc(CCOc2ccc(NC(=O)[C@@](C)(N)COP(=O)(O)O)cc2)cc1 |  | Ratio IC50 (Homo sapiens): 64; IC50 [1]: 0.78 nM; IC50 [2]: 50 nM |
| CCCCOc1cccc(-c2ccc(NC(=O)[C@@](C)(N)CO)cc2)c1 | 16% |  |
| CC(C)Oc1cccc(Oc2ccc(NC(=O)[C@@](C)(N)CO)cc2)c1 | inactive |  |
| C[C@](N)(CO)C(=O)Nc1ccc(OCCCCc2cccs2)cc1 | 66% |  |
| C[C@](N)(CO)C(=O)Nc1ccc(OCCc2cccc(-c3ccccc3)c2)cc1 | inactive |  |
| CC(C)c1cccc(Oc2ccc(NC(=O)[C@@](C)(N)CO)cc2)c1 | inactive |  |
| C[C@](N)(CO)C(=O)Nc1ccc(-c2cccc(OCc3ccccc3)c2)cc1 | 31% |  |
| C[C@](N)(COP(=O)(O)O)C(=O)Nc1ccc(OCCc2ccc(-c3cccs3)cc2)cc1 |  | Ratio IC50 (Homo sapiens): 178; IC50 [1]: 21 nM; IC50 [2]: 3750 nM |
| CCOc1ccc(-c2ccc(CCOc3ccc(NC(=O)[C@@](C)(N)CO)cc3)cc2)cc1 | 10% |  |
| Cc1ccccc1-c1ccc(CCOc2ccc(NC(=O)[C@@](C)(N)CO)cc2)cc1 | 79% |  |
| C[C@](N)(CO)C(=O)Nc1ccc(OCCCCC2CCCCC2)cc1 | 74% |  |
| C[C@](N)(CO)C(=O)Nc1ccc(Oc2ccccc2)cc1 | inactive |  |

| Structure (SMILES) | Activity (Mus musculus) | other results |
| --- | --- | --- |
| C[C@](N)(CO)C(=O)Nc1ccc(Oc2cccc(OCc3ccccc3)c2)cc1 | 10% |  |
| C[C@](N)(CO)C(=O)Nc1ccc(OCCc2ccc(Cl)c(Cl)c2)cc1 | 10% |  |
| C[C@](N)(CO)C(=O)Nc1ccc(OCCc2ccc(Cl)cc2)cc1 | inactive |  |
| CC(C)Oc1cccc(-c2ccc(NC(=O)[C@@](C)(N)CO)cc2)c1 | 23% |  |
| C[C@](N)(COP(=O)(O)O)C(=O)Nc1ccc(OCCc2cccc(-c3ccccc3)c2)cc1 |  | Ratio IC50 (Homo sapiens): 5; IC50 [1]: 2000 nM; IC50 [2]: 10000 nM |
| CCOc1ccc(CCOc2ccc(NC(=O)[C@@](C)(N)CO)cc2)cc1 | inactive |  |
| C[C@](N)(CO)C(=O)Nc1ccc(OCCc2ccc(-c3ccccc3Cl)cc2)cc1 | 75% |  |
| CCOc1cccc(Oc2ccc(NC(=O)[C@@](C)(N)CO)cc2)c1 | inactive |  |
| C[C@](N)(CO)C(=O)Nc1ccc(OCCc2ccc(C(F)(F)F)cc2)cc1 | inactive |  |
| C[C@](N)(CO)C(=O)Nc1ccc(Oc2cccc(C(F)(F)F)c2)cc1 | inactive |  |
| COc1cccc(Oc2ccc(NC(=O)[C@@](C)(N)CO)cc2)c1 | inactive |  |
| C[C@](N)(COP(=O)(O)O)C(=O)Nc1ccc(OCCc2cccc3ccccc23)cc1 |  | Ratio IC50 (Homo sapiens): 11; IC50 [1]: 220 nM; IC50 [2]: 2500 nM |
| CCCOc1cccc(-c2ccc(NC(=O)[C@@](C)(N)CO)cc2)c1 | 20% |  |
| C[C@](N)(CO)C(=O)Nc1ccc(OCCCCCc2ccccc2)cc1 | 64% |  |
| C[C@](N)(CO)C(=O)Nc1ccc(Oc2ccc(F)cc2)cc1 | inactive |  |
| C[C@](N)(COP(=O)(O)O)C(=O)Nc1ccc(OCCc2ccc(-c3ccccc3Cl)cc2)cc1 |  | Ratio IC50 (Homo sapiens): 190; IC50 [1]: 0.84 nM; IC50 [2]: 160 nM |
| COc1cccc(-c2ccc(NC(=O)[C@@](C)(N)CO)cc2)c1 | 34% |  |
| CCc1ccc(Oc2ccc(NC(=O)[C@@](C)(N)CO)cc2)cc1 | inactive |  |
| Cc1ccc(-c2ccc(NC(=O)[C@@](C)(N)CO)cc2)cc1 | 18% |  |
| CC(C)c1cccc(-c2ccc(NC(=O)[C@@](C)(N)CO)cc2)c1 | 22% |  |
| CCCCc1ccc(Oc2ccc(NC(=O)[C@@](C)(N)CO)cc2)cc1 | 10% |  |
| CCOc1cccc(-c2ccc(NC(=O)[C@@](C)(N)CO)cc2)c1 | 15% |  |

| Structure (SMILES) | Activity (Mus musculus) | other results |
| --- | --- | --- |
| C[C@](N)(CO)C(=O)Nc1ccc(-c2ccccc2)cc1 | inactive |  |
| CCCOc1cccc(Oc2ccc(NC(=O)[C@@](C)(N)CO)cc2)c1 | 33% |  |
| C[C@](N)(CO)C(=O)Nc1ccc(OCCc2ccc(-c3cccnc3)cc2)cc1 | 60% |  |
| C[C@](N)(CO)C(=O)Nc1ccc(OCCc2cccc(C(F)(F)F)c2)cc1 | inactive |  |
| COc1ccc(-c2ccc(NC(=O)[C@@](C)(N)CO)cc2)cc1 | inactive |  |
| C[C@](N)(CO)C(=O)Nc1ccc(OCCc2ccc(-c3ccncc3)cc2)cc1 | 78% |  |
| CCCCOc1ccc(-c2ccc(NC(=O)[C@@](C)(N)CO)cc2)cc1 | inactive |  |
| C[C@](N)(CO)C(=O)Nc1ccc(OCCc2ccc(-c3ccc(Cl)cc3)cc2)cc1 | inactive |  |
| C[C@](N)(CO)C(=O)Nc1ccc(Oc2ccc(Cl)cc2)cc1 | inactive |  |
| COc1ccc(CCOc2ccc(NC(=O)[C@@](C)(N)CO)cc2)cc1 | inactive |  |
| CCCCOc1ccc(Oc2ccc(NC(=O)[C@@](C)(N)CO)cc2)cc1 | inactive |  |
| C[C@](N)(CO)C(=O)Nc1ccc(OCCc2ccc(-c3cccc(C(F)(F)F)c3)cc2)cc1 | 51% |  |
| C[C@](N)(CO)C(=O)Nc1ccc(OCCc2ccc(-c3ccoc3)cc2)cc1 | 68% |  |
| C[C@](N)(COP(=O)(O)O)C(=O)Nc1ccc(OCCCCc2cccs2)cc1 |  | Ratio IC50 (Homo sapiens): 4; IC50 [1]: 30 nM; IC50 [2]: 120 nM |
| C[C@](N)(CO)C(=O)Nc1ccc(OCCCCc2ccccc2)cc1 | 85% |  |
| CC(C)c1ccc(-c2ccc(CCOc3ccc(NC(=O)[C@@](C)(N)CO)cc3)cc2)cc1 | inactive |  |
| COc1ccc(CCCCOc2ccc(NC(=O)[C@@](C)(N)CO)cc2)cc1 | 60% |  |
| CCCCOc1cccc(Oc2ccc(NC(=O)[C@@](C)(N)CO)cc2)c1 | inactive |  |
| C[C@](N)(CO)C(=O)Nc1ccc(OCCc2ccc(-c3ccccc3)cc2)cc1 | 81% |  |
| Cc1noc(C)c1-c1ccc(CCOc2ccc(NC(=O)[C@@](C)(N)CO)cc2)cc1 | 62% |  |
